The values below come from ChEMBL document CHEMBL1144143, “Phenolic glycosides from Dirca palustris” (J Nat Prod, 1999).

Activity calls are given as the source filed them. No cut-off for these calls is given here.

For series [1], the target named is T1, Prostaglandin G/H synthase 1 (Ovis aries) (UniProt P05979).
T1 sequence (whole entry): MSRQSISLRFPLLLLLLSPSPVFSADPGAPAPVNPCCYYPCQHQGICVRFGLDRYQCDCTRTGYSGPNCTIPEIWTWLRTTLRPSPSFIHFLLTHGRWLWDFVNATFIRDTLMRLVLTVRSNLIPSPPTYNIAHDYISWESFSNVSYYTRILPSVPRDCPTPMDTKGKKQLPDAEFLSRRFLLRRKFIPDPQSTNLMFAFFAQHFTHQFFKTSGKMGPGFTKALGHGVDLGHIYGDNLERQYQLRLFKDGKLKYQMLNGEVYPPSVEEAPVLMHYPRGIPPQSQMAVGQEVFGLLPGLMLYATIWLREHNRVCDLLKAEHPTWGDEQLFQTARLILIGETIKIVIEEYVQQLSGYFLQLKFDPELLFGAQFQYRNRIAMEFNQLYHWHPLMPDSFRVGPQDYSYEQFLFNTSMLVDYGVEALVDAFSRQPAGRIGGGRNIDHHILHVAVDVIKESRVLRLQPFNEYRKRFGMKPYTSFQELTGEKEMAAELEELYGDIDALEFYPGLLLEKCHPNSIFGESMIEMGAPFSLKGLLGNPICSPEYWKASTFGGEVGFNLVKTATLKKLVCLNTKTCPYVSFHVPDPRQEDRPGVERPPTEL
As to conditions: 2.52 ug/mL.

For series [2], the target named is T1, Prostaglandin G/H synthase 1 (Ovis aries). As to conditions: 2.06 ug/mL.
The target is the same in series [3]. Kind of series: Inhibition of sheep COX1 at 125 ug/mL. The method in brief:
(§1)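 COX-I. Initial rate of O2 uptake measured at 37 °C with an oxygen electrode. Mixture: 0.1 M Tris at pH 7.0, 1 mmol phenol, 85 µg hemoglobin and 100 µmol arachidonic acid. Compound was added in DMSO, with a DMSO-only control. Reaction was started with 5-25 µg microsomal protein. Results are expressed as % inhibition.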

The nature of series [4]: Inhibition of insect cell COX2 at 125 ug/mL. The method in brief: (§2)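 COX-II was an insect cell lysate preparation, diluted in Tris at pH 7.0 to about 1.5 mg protein/mL. O2 uptake was measured at 37 °C by oxygen electrode. Mixture: 0.1 M Tris at pH 7.0, phenol, hemoglobin and 100 µmol arachidonic acid. Compound was added in DMSO, and the reaction was started by adding enzyme protein.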

A short description of series [5]: Antioxidation activity assessed as inhibition of peroxidation of liposome. It counts as physicochemical. To be noted: artificial membrane. The essentials:
(§3)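 Fe2+-initiated peroxidation of large unilamellar liposomes made from 1-stearoyl-2-linoleoyl-phosphocholine with the fluorescent probe 3-[p-(6-phenyl)-1,3,5-hexatrienyl]phenylpropionic acid. Liposomes were extruded through a 100 nm membrane. The assay used Chelex-treated HEPES buffer at pH 7.0 with NaCl, at 23 °C, with test agent in DMSO. Reaction was started with 20 µM FeCl2 (final). Fluorescence (excitation 384 nm) was read every 3 min for 21 min. Positive controls were at 10 µM final.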

A short description of series [6]: Inhibition of insect cell COX2 at 200 ug/mL. The essentials: as §2
Series [7] is described as follows: Antioxidation activity assessed as inhibition of peroxidation of liposome at 60 ug/mL. Format: physicochemical. As to conditions: artificial membrane. The essentials:
as §3

The target of series [8] is T1, Prostaglandin G/H synthase 1 (Ovis aries). The experiment in a line: Inhibition of sheep COX1. The essentials: as §1
Series [9] has the same target. Kind of series: Inhibition of sheep COX1 at 200 ug/mL. The essentials: as §1
Series [10] in a line: Antioxidation activity assessed as inhibition of peroxidation of liposome at 1.80 ug/mL. It counts as physicochemical. To be noted: artificial membrane. The essentials: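 Large unilamellar liposomes (100 nm extrusion) of 1-stearoyl-2-linoleoyl phosphatidylcholine carrying a phenylhexatrienyl-phenylpropionic acid fluorescent probe, in Chelex-treated HEPES pH 7.0 with NaCl. Test compound added in DMSO. Peroxidation started with FeCl2 (20 µM Fe2+ final) at 23 °C. Fluorescence (excitation 384 nm) read every 3 min for 21 min; the fall in relative intensity gives the peroxidation rate.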

The nature of series [11]: Antioxidation activity assessed as inhibition of peroxidation of liposome at 2.20 ug/mL. It counts as physicochemical. To be noted: artificial membrane. The method in brief: as §3
A short description of series [12]: Antioxidation activity assessed as inhibition of peroxidation of liposome at 4.31 ug/mL. It counts as physicochemical. To be noted: artificial membrane. The method in brief:
as §3

The nature of series [13]: Antioxidation activity assessed as inhibition of peroxidation of liposome at 1.66 ug/mL. To be noted: artificial membrane. Format: physicochemical. The method in brief:
as §3

The target of series [14] is T1, Prostaglandin G/H synthase 1 (Ovis aries). To be noted: 180 ug/mL.

With `COc1ccc2cc([C@H](C)C(=O)O)ccc2c1`, in series [1], the inhibition came to 58%.

In series [2], `CC(C)Cc1ccc(C(C)C(=O)O)cc1` (configuration not stated) had an inhibition of 53.3%.

Turning to `COc1cc(/C=C/CO)c(OC)c(O[C@@H]2O[C@H](CO)[C@@H](O)[C@H](O)[C@H]2O)c1`, the inhibition in series [3] turned out to be 9.2%. In series [4], the result was inactive. In series [5], the Activity entry is on record as “Not Active”.

Consider `COc1ccc(-c2cc(=O)c3c(OC)cc(O[C@@H]4O[C@H](CO[C@H]5OC[C@@H](O)[C@H](O)[C@H]5O)[C@@H](O)[C@H](O)[C@H]4O)cc3o2)cc1`, for which the outcome in series [6] and in series [8] was inactive. For the same molecule, the “inhibition (INH)” value in [7] came to 78%.

In turn, `COc1cc(O[C@@H]2O[C@H](CO[C@H]3OC[C@@H](O)[C@H](O)[C@H]3O)[C@@H](O)[C@H](O)[C@H]2O)cc2oc(-c3ccc(O)cc3)cc(=O)c12` registered an inhibition in series [9] of 12.5%. Further, the outcome in [6] was inactive. Moreover, in series [7], the “inhibition (INH)” value came out at 71%.

Consider `COc1ccc(O)c(C(C)(C)C)c1.COc1ccc(O)cc1C(C)(C)C` [BUTYLATED HYDROXYANISOLE], for which the “inhibition (INH)” value in [10] is 91%.

Regarding `Cc1cc(C(C)(C)C)c(O)c(C(C)(C)C)c1` [BUTYLATED HYDROXYTOLUENE], in series [11], the “inhibition (INH)” value is listed as 81%.

For VITAMIN E, the “inhibition (INH)” value in series [12] was determined as 7%.

As to `COc1ccc(-c2cc(=O)c3c(OC)cc(O[C@@H]4O[C@H](CO[C@H]5O[C@H](C)[C@@H](O)[C@H](O)[C@H]5O)[C@@H](O)[C@H](O)[C@H]4O)cc3o2)cc1OC`, the outcome in series [6] and in series [8] was inactive. Further, in series [7], the “inhibition (INH)” value is 67%.

With `CC(C)(C)c1cc(O)ccc1O` [E319], the “inhibition (INH)” value in series [13] was 90%.

`CC(=O)Oc1ccccc1C(=O)O`: the inhibition in [14] turned out to be 52.1%.

As to `COc1ccc(-c2cc(=O)c3c(OC)cc(O[C@@H]4O[C@H](CO[C@H]5OC[C@@H](O)[C@H](O)[C@H]5O)[C@@H](O)[C@H](O)[C@H]4O)cc3o2)cc1OC`, the result in series [6] and in series [8] was inactive. Moreover, the “inhibition (INH)” value in series [7] came to 98%.

One may read the inhibition as the drop in the measured response relative to a control, in per cent. A high value points to strong suppression.
